Screening results: PubChem BioAssay, several laboratories
Rin1 Abl inh: inhibitors of Rin1-Abl protein binding, primary screen, biochemical, TR-FRET; inhibition, % at 7.35 µM; hit rate 0.4% among 360,000; AID 588664, 2011; in the data active = inhibition above about 5%, passing the limit was not always enough
Neddyl block: inhibitors of cullin neddylation, primary screen, biochemical, TR-FRET, uHTS, NAE and Ubc12; NEDD8-conjugating enzyme Ubc12 (Homo sapiens) + NEDD8-activating enzyme E1 regulatory …; inhibition, % at 25 µM; hit rate 0.58% among 360,000; in the data active = inhibition above about 36%
HNF4A DNA FP: change in binding of human HNF4A to DNA, primary screen, biochemical, fluorescence polarization, FITC-DNA; Hepatocyte nuclear factor 4-alpha (Homo sapiens), P41235; 1 h; activity change, % at 10 µM; hit rate 0.3% among 360,000; AID 1224865, 2016; in the data active = activity change above about 30%, passing the limit was not always enough
TPT1 inhibitor: Candida albicans TPT1 enzyme inhibitors, primary screen, biochemical, fluorescence polarization; tRNA 2'-phosphotransferase TPT1 (Candida albicans SC5314); recombinant caTPT1, FP RNA substrate dephosphorylation; inhibition, % at 5 µM; hit rate 0.81% among 300,000;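 active = inhibition above the mean of all tested compounds plus 3 SD, set per screening campaign, cut at about 24% in these data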;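 also: plate controls were DMSO alone for no effect and ferristatin control at 100 nM for full effect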
CSN deneddyl inh: inhibitors of CSN-mediated cullin deneddylation, primary screen, biochemical, fluorescence polarization, uHTS. COP9 signalosome complex subunit 5 (Homo sapiens), Q92905. Purified CSN, SCF-Nedd8-OG deneddylation. inhibition, % at 12.5 µM. hit rate 0.38% among 360,000;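 active = pattern-corrected inhibition above about 35%, with an unprinted fluorescence ratio check between 0.5 and 1.5, limit read from the data, passing the limit was not always enough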;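 also: 0% = enzyme with substrate and 100% = substrate without enzyme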
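test system = HEK293T-derived human Csn5 enzyme | amount = 0.24 nM Csn5 enzyme, final concentration | medium = Tris/NaCl/DTT buffer, pH 7.5 | schedule = 90 min reaction at room temperature | signal = FP | evaluation = inhibition of Csn5 cleavage, % | compound dosing = single dose of 12.5 µM compound with 0.25% DMSO | probe or stimulus = 10 nM SCFSkp2-Nedd8OG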
Rpn11 block: Rpn11 (PSMD14) deubiquitinase inhibitors, primary screen, biochemical, fluorescence polarization, uHTS | AID 588493, 2011 | hit rate 0.59% among 360,000 | human 26S proteasome, Ub4-pepOG fluorescence polarization; 20S core pre-blocked with epoxomicin | 26S proteasome non-ATPase regulatory subunit 14 (Homo sapiens), O00487 | inhibition, % at 20 µM;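 active = inhibition at 20 µM, scaled to each plate's controls, above about 33%, limit read from the data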
TPT1 inh confirm: Candida albicans TPT1 inhibitors, confirmation, biochemical, fluorescence polarization, triplicate | shares compounds with TPT1 inhibitor | recombinant caTPT1, RNase T1 coupled | inhibition, % at 5 µM | hit rate 74% among 2,400;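 active = inhibition above the primary screen limit, the mean inhibition of all tested compounds plus 3 SD, cut at about 25% in these data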
RNase T1 inh: RNase T1 inhibitors, counter-screen for TPT1 inhibitor project, biochemical, fluorescence polarization | shares compounds with TPT1 inhibitor | AID 2153, 2009 | RNase T1 cleavage, 1536-well | hit rate 83% among 2,400 | inhibition, % at 5 µM;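 active = inhibition above the solvent-only control well mean plus 3 SD, limit set per screening run, cut at about 23% in these data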;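 also: plate controls were DMSO wells with enzyme for no effect and wells without RNase T1 for full effect; inhibitors block cleavage so intact labeled substrate keeps polarization high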
Rpn11 confirm: Rpn11 (PSMD14) deubiquitinase inhibitors, confirmation, biochemical, fluorescence polarization, single concentration; inhibition, % at 20 µM; hit rate 29% among 1,900; purified human 26S proteasome, Ub4-pepOG fluorescence polarization; proteasome pretreated with epoxomicin; AID 602318, 2012; shares compounds with Rpn11 block
MMP-2 counter: MMP-2 enzyme inhibition, confirmation, counter-screen for RPN11 inhibitor project, biochemical, fluorescence, single concentration | shares compounds with Rpn11 block | recombinant MMP-2, FRET peptide cleavage fluorescence | inhibition, % at 20 µM | hit rate 4% among 1,900;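 also: human MMP-2 activated beforehand with APMA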
Target sequence (P08253 whole entry, looked up): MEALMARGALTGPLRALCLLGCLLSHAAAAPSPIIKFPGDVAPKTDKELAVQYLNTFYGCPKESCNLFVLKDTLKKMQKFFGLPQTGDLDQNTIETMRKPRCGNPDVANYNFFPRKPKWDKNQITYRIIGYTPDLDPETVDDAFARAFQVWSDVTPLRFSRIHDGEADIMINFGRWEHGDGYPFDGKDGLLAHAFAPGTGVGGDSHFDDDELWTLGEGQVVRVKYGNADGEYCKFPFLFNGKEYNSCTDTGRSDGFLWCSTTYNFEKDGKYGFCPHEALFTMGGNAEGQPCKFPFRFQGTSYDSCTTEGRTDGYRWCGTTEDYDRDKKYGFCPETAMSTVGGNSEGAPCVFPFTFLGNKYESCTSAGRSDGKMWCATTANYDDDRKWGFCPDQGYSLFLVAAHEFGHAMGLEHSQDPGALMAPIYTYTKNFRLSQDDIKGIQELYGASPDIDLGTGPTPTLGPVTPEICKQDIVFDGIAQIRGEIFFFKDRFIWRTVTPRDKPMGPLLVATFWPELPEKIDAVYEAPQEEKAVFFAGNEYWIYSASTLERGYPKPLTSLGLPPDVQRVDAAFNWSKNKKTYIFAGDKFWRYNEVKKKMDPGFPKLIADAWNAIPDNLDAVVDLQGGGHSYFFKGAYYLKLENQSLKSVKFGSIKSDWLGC
Thrombin inh: bovine thrombin protease inhibition, confirmation, counter-screen for Rpn11 inhibitor project, biochemical, fluorescence polarization, single concentration | hit rate 13% among 1,900 | shares compounds with Rpn11 block | bovine thrombin cleavage of Ub4-pepOG | inhibition, % at 20 µM | AID 602333, 2012;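 active = mean inhibition at least 40% at 20 µM, or signal 3 deviations below plate average, so some actives read negative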;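 also: plate controls were thrombin with DMSO for no effect and buffer wells lacking thrombin for full effect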
* hit, by the source's call; · = no result given. This is a sample that favours compounds with a hit; in the whole collection about 2.4% have one here. Rule as the data show it, unless noted: active = inhibition above about 40%; inactive = the rest.

SMILES | Rin1 Abl inh | Neddyl block | HNF4A DNA FP | TPT1 inhibitor | CSN deneddyl inh | Rpn11 block | TPT1 inh confirm | RNase T1 inh | Rpn11 confirm | MMP-2 counter | Thrombin inh
O=C1C2CC(CN3CCCCC23)C2CCCCN12 (stereo not given) | 3 | -3 | 2 | · | 2 | -3 | · | · | · | · | ·
O=c1[nH]c2ccccc2n1C1CCN(C(CCc2ccccc2)c2nnnn2-c2ccc3c(c2)OCCO3)CC1 (stereo not given) | 3 | 2 | 0 | · | -2 | 11 | · | · | · | · | ·
CCOC(=O)c1c(/N=C/c2c(O)n(-c3cccc(C)c3)c(=O)[nH]c2=O)sc2c1CCCC2 | 0 | · | 25 | 17 | 0 | 32 | · | · | · | · | ·
O=C1NC(=O)N(CCc2ccc(F)cc2)C(=O)/C1=C/c1ccco1 | 0 | 2 | -17 | 61* | 43* | 71* | 14 | 15 | 29 | 37 | -1
O=C(N/N=C/c1c(O)n(Cc2ccc(F)cc2)c(=O)[nH]c1=O)c1ccccc1O | -1 | 32 | 5 | 9 | 8 | 20 | · | · | · | · | ·
CCN(CC)c1ccc(/C=C/[N+](=O)[O-])cc1 | -3 | -2 | 3 | 127* | 23 | 68* | 118* | 117* | 50* | -45 | 53*
CC(=O)Nc1ccc2c(c1)CC1(C(=O)N(C)C(=O)N(C)C1=O)C1CCCN21 (stereo not given) | -5 | 7 | 2 | 1 | 0 | 4 | · | · | · | · | ·
COc1ccc2c3c([nH]c2c1)C(C)=NCC3 | -3 | · | 30 | 44* | 12 | 65* | 18 | 31* | 40 | -2 | 30
C=CCn1c(=O)c(C=Nc2cccc([N+](=O)[O-])c2)c(O)n(CCCC)c1=O | 0 | -36 | 31 | 113* | 30 | 69* | 36* | 47* | 46* | -20 | 31
CC1=NCCc2c1[nH]c1cc(O)ccc21 | -10 | -29 | -99 | -102 | -74 | -194 | · | · | · | · | ·
Cc1ccnc(-n2c(C)cc(C=C3C(=O)N(C)C(=S)N(C)C3=O)c2C)c1 | -1 | -3 | 4 | 52* | 6 | 47* | 24 | 33* | -5 | 28 | -42
O=C(N/N=C/c1c(O)n(CCc2ccccc2)c(=O)[nH]c1=O)c1ccccc1O | -3 | 24 | 27 | 38* | 24 | 58* | 43* | 56* | 62* | -15 | 36
C[C@]12C[C@H](O)[C@@H](O)C[C@@H]1CC[C@@H]1[C@@H]2CC[C@]2(C)C(=O)CC[C@@H]12 | 5 | 0 | 0 | · | -1 | -1 | · | · | · | · | ·
C=CCn1c(=O)c(C=Nc2c(OC)cccc2[N+](=O)[O-])c(O)n(CCCC)c1=O | -3 | -49 | 21 | 51* | 10 | 78* | 30* | 39* | 53* | 6 | 47*
COc1cc(/C=C/C(=O)c2c(O)n(CCc3ccccc3)c(=O)[nH]c2=O)ccc1O | -3 | 15 | 3 | 63* | 13 | 53* | 69* | 89* | 61* | 5 | 31
CN(C)c1ccc(/C=C2\C(=O)NC(=O)N(CCc3ccc(F)cc3)C2=O)cc1 | 1 | -1 | 10 | 30* | 22 | 50* | 67* | 86* | 10 | 1 | -90
COC(=O)C1=Nc2ccccc2/C1=C\c1c(O)n(-c2ccc(OC)cc2)c(=O)[nH]c1=O | 0 | 1 | 3 | 11 | 4 | 18 | · | · | · | · | ·
CC1C(=O)OC2CCN3CC4OC4(COC(=O)C(C)(O)C1(C)O)C23 (stereo not given) | 4 | 4 | 0 | · | 1 | 1 | · | · | · | · | ·
O=C(O)C(O)(c1ccc(Cl)cc1)C1(O)CCCC1 (stereo not given) | 4 | -5 | 0 | · | 3 | -1 | · | · | · | · | ·
COc1ccc(CC2NCC(O)C2OC(C)=O)cc1 (stereo not given) | -1 | -6 | -1 | · | -1 | 13 | · | · | · | · | ·
CC(C)OC(=O)c1c(N)n(CC2CCCO2)c2nc3ccccc3nc12 (stereo not given) | -3 | · | 4 | -1 | -3 | 2 | · | · | · | · | ·
Cc1cccc(N2C(=O)/C(=C/N3CCN(C(=O)c4ccco4)CC3)C(=O)NC2=S)c1 | -3 | -2 | 9 | 30* | 14 | 50* | 13 | 15 | 19 | 10 | 14
CCOc1ccccc1-n1c(O)c(C=Nc2ccc(N(CC)CC)cc2)c(=O)[nH]c1=O | 2 | -18 | 17 | 81* | 14 | 56* | 75* | 89* | 49* | 3 | 38
O=c1[nH]c(=O)n(-c2cccc(F)c2)c(O)c1/C=C1\C=Nc2ccccc21 | 2 | 8 | -1 | 37* | 6 | 62* | -57 | -39 | 9 | -22 | 3
CCOC(=O)[C@]12Cc3cc(C)ccc3[C@H]1N(C(C)C)C(=O)c1ccccc12 | · | 8 | -4 | · | -4 | · | · | · | · | · | ·
Cc1cccc(N2C(=O)NC(=O)/C(=C\c3ccc(N4CCOCC4)cc3)C2=O)c1 | 0 | -16 | 0 | 11 | 2 | -1 | · | · | · | · | ·
